Published values pooled from the literature.
Lines come from different studies, so protocols differ.
FPR1: fMet-Leu-Phe receptor (FPR1, Homo sapiens, UniProt P21462)
SLC6A2: Sodium-dependent noradrenaline transporter (SLC6A2, Homo sapiens, UniProt P23975)
DNA dC->dU-editing enzyme APOBEC-3B: DNA dC->dU-editing enzyme APOBEC-3B (Homo sapiens, UniProt Q9UH17)

| SMILES | target | assay | test system | conditions | inhibition [%] |
| --- | --- | --- | --- | --- | --- |
| CCN(Cc1ccccc1C(F)(F)F)C(=O)C1CCN(S(=O)(=O)c2ccc3[nH]ncc3c2)CC1 | Cysteinyl leukotriene receptor 1 (CYSLTR1, Homo sapiens, UniProt Q9Y271) | ligand displacement, radioligand |  | 10 µM | 38 |
| COc1ccccc1-c1c(C(F)(F)F)oc2cc(OC(=O)C3CC3)ccc2c1=O | FPR1 | calcium signal, antagonist |  | 50 µM | 100 |
| Clc1ccc(C(c2ccc(Cl)cc2)c2nnnn2CCCCN2CCC(c3ccccc3)CC2)cc1 | SLC6A2 | transporter uptake, inhibitor | HEK293 | 1 µM | 34 |
| CCN(CC)c1ccc(C2=NNC(=O)CC2C)cc1[N+](=O)[O-] (stereo not shown) | 3',5'-cyclic-AMP phosphodiesterase 4B (PDE4B, Homo sapiens, UniProt Q07343) | enzyme activity, inhibitor |  | 0.1 µM | 21 |
| Oc1cccc(Nc2nc(-c3ccc(F)cc3F)cs2)c1 | Muscarinic acetylcholine receptor M5 (CHRM5, Homo sapiens, UniProt P08912) | cell-free assay |  | 10 µM | -24.9 |
| CC(=O)N[C@H]1CSSC[C@@H](C(=O)N[C@H](Cc2c[nH]c3ccccc23)C(N)=O)NC(=O)[C@H](Cc2ccccc2)NC(=O)[C@H](CCCNC(=N)N)NC1=O | Melanocortin receptor 4 (MC4R, Homo sapiens, UniProt P32245) | ligand displacement, radioligand |  | 10 µM, 40 min | 0 |
| COc1ccccc1-c1c(C(F)(F)F)oc2cc(OC(=O)c3ccccc3)ccc2c1=O | FPR1 | calcium signal, antagonist |  | 50 µM | 90 |
| O=c1c(-c2ccc(O)cc2)coc2c(OC3OC(CO)C(O)C(O)C3O)c(O)ccc12 (stereo not shown) | DNA dC->dU-editing enzyme APOBEC-3B | enzyme activity, inhibitor, fluorescence |  | 100 µM | 37.5 |
| Clc1ccc(C(c2ccccc2)c2nnnn2CCCCN2CCN(CC=Cc3ccccc3)CC2)cc1 (stereo not shown) | SLC6A2 | transporter uptake, inhibitor | HEK293 | 1 µM | 50.4 |
| COC(=O)Nc1nc2ccc(C(=O)c3cccs3)cc2[nH]1 | DNA dC->dU-editing enzyme APOBEC-3B | enzyme activity, inhibitor, fluorescence |  | 100 µM | 25.9 |
| O=C(Oc1ccc2c(=O)c(-c3ccccc3)c(C(F)(F)F)oc2c1)c1cccs1 | FPR1 | calcium signal, antagonist |  | 50 µM | 90 |
| Fc1ccc(C(c2ccc(F)cc2)c2nnnn2CCCCN2CCC(Cc3ccccc3)CC2)cc1 | SLC6A2 | transporter uptake, inhibitor | HEK293 | 1 µM | 81 |
| CCN1CCN(Cc2ccc(NC(=O)c3ccc(C)c(Oc4ccnc5[nH]ccc45)c3)cc2C(F)(F)F)CC1 | Serine/threonine-protein kinase 10 (STK10, Homo sapiens, UniProt O94804) | target engagement in cells, inhibitor, chemoproteomics | Huh-7 | 10 µM | -64.9 |
| CC/C(=N\NC(=O)NCc1cccc(O)c1)c1ccc(O)c(C)c1O | Fibroblast growth factor receptor 4 (FGFR4, Homo sapiens, UniProt P22455, V550E) | enzyme activity, inhibitor |  | 0.1 µM | 1.5 |
| O=C(Oc1ccc2c(=O)c(-c3ccccc3Cl)c(C(F)(F)F)oc2c1)c1cccs1 | FPR1 | calcium signal, antagonist |  | 50 µM | 100 |
| Fc1ccc(C(c2ccc(F)cc2)c2nnnn2CCCN2CCC(CCCc3ccccc3)CC2)cc1 | SLC6A2 | transporter uptake, inhibitor | HEK293 | 1 µM | 23.8 |
| Cc1c(COc2c(F)cc(F)cc2F)c2c(n1C)C(=O)C=C(NCCCN(C)C)C2=O | Ribosyldihydronicotinamide dehydrogenase [quinone] (NQO2, Homo sapiens, UniProt P16083) | enzyme activity, inhibitor |  | 1 µM | 98 |
| OCC1OC(Oc2cc(O)cc(/C=C/c3ccc(O)cc3)c2)C(O)C(O)C1O (stereo not shown) | DNA dC->dU-editing enzyme APOBEC-3B | enzyme activity, inhibitor, fluorescence |  | 100 µM | 31.5 |
| COc1ccccc1-c1c(C(F)(F)F)oc2cc(OC(=O)C(C)C)ccc2c1=O | FPR1 | calcium signal, antagonist |  | 50 µM | 100 |
| Nc1c(Cl)cccc1C(=O)Nc1ccccc1C(=O)O | srtA (Staphylococcus aureus, UniProt Q2FV99) | enzyme activity, inhibitor |  | 200 µM | 100 |
| Fc1ccc(C(c2ccc(F)cc2)c2nnnn2CCCCN2CCC(CCCc3ccccc3)CC2)cc1 | SLC6A2 | transporter uptake, inhibitor | HEK293 | 1 µM | 48 |
| COc1ccccc1-c1c(C)oc2cc(OC(=O)c3ccco3)ccc2c1=O | FPR1 | calcium signal, antagonist |  | 50 µM | 100 |
| Clc1ccc(C(c2ccccc2)c2nnnn2CCCCN2CCN(CCCc3ccccc3)CC2)cc1 (stereo not shown) | SLC6A2 | transporter uptake, inhibitor | HEK293 | 1 µM | 63.6 |
| CNC(=O)c1cc(Oc2ccc(NC(=O)Nc3ccc(Cl)c(C(F)(F)F)c3)cc2)ccn1 | Fibroblast growth factor receptor 1 (FGFR1, Homo sapiens, UniProt P11362, V561M) | cell-free assay |  | 10 µM | 84 |
| Clc1ccc(C(c2ccccc2)c2nnnn2CCCCN2CCN(CCc3ccccc3)CC2)cc1 (stereo not shown) | SLC6A2 | transporter uptake, inhibitor | HEK293 | 1 µM | 47.6 |
| Cc1ccc(Nc2nccc(N(C)c3ccc4c(C)n(C)nc4c3)n2)cc1S(N)(=O)=O | Serine/threonine-protein kinase Chk2 (CHEK2, Homo sapiens, UniProt O96017, R145W) | enzyme activity, inhibitor |  | 0.3 µM | -4 |
| Cc1nnc2sc(C(=O)NCc3ccc(S(=O)(=O)C(F)(F)F)cc3)c(N)c2c1C | Glutamate receptor ionotropic, NMDA 1 (Grin1, Rattus norvegicus, UniProt P35439) | ligand displacement, radioligand |  | 10 µM | 14 |
| Fc1ccc(C(c2ccc(F)cc2)c2nnnn2CCCCN2CCN(CCCc3ccccc3)CC2)cc1 | SLC6A2 | transporter uptake, inhibitor | HEK293 | 1 µM | 86.4 |
